According to ChEMBL document CHEMBL2346661, “Improved guanide compounds which bind the CXCR4 co-receptor and inhibit HIV-1 infection” (Bioorg Med Chem Lett, 2013):
One block for each compound: values may come before it. The source made the active and inactive calls. The calls are words filed in the database; no cut-off is given here.

Columns and labels:
[1] = tested on: Human immunodeficiency virus 1; assay: Antiviral activity against R5 tropic HIV1 infected in human TZM-bl cells; type: functional, organism-based
[2] = target: T1, C-X-C chemokine receptor type 4 (Homo sapiens, UniProt P61073); assay: Inhibition of T-140 binding to CXCR4 (unknown origin) expressed in dog Cf2Th cells incubated for 30 mins prior to T-140 addition measured after 30 mins by fluorescence assay; type: cell-based
T1 sequence (P61073 whole entry): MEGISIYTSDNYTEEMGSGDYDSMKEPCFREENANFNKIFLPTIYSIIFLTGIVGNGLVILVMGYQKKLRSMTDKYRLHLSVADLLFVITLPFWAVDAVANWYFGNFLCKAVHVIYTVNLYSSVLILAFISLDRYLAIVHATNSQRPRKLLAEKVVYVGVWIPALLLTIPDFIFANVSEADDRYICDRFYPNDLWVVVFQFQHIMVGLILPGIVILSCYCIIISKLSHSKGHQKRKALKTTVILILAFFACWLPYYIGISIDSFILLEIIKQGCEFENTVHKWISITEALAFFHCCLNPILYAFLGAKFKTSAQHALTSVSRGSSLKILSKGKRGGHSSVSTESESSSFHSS

[3] = tested on: MDA-MB-231; assay: Cytotoxicity against human MDA-MB-231 cells expressing CXCR4 after 48 to 72 hrs by MTS assay; type: cell-based
How it was run: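 MDA-MB-231 breast cancer cells (CXCR4-expressing) exposed to compound for 48 to 72 h; viability by MTS dye reduction (CellTiter 96 Aqueous non-radioactive proliferation assay), run per manufacturer's protocol.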

[4] = target: T1, C-X-C chemokine receptor type 4; assay: Inhibition of anti-CXCR4 mAb-44716 binding to CXCR4 in human H9 cells at 1 uM incubated for 20 mins prior to mAbs-44716 addition measured after 1 hr by flow cytometric analysis; type: cell-based
How it was run: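 H9 cells held 20 min at 4°C with […] compound in PBS/BSA/azide. Anti-CXCR4 mAb 44716 or an isotype control (anti-ricin RAC18) then added to 1 μg/ml for 1 h at 4°C. Washed, stained with Alexa 488 anti-mouse IgG for 1 h at 4°C, then fixed in 2% paraformaldehyde. Flow cytometry on 10,000 events; % inhibition from median fluorescence intensity.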

[5] = target: T1, C-X-C chemokine receptor type 4; assay: Inhibition of anti-CXCR4 mAb-44708 binding to CXCR4 in human H9 cells at 3 uM incubated for 20 mins prior to mAb-44708 addition measured after 1 hr by flow cytometric analysis; type: cell-based
How it was run: (§1)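 H9 cells pre-incubated at 4°C with […] compound in PBS/BSA/azide, then stained with anti-CXCR4 mAb 12G5, 44708, 44716 or 44717 at 1 μg/ml for 1 h. Detection with Alexa 488 anti-mouse IgG, then 2% paraformaldehyde fixation. Flow cytometry on 10,000 events; % inhibition from median fluorescence intensity.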

[6] = tested on: Human immunodeficiency virus 1; assay: Antiviral activity against X4 tropic HIV1 NL4-3 infected in human TZM-bl cells assessed as neutralization of viral infectivity at 50 to 100 nM incubated 1 hr prior to viral infection measured after 72 hrs by luciferase reporter gene assay; type: functional, organism-based
[7] = target: T-cell surface glycoprotein CD4 (Homo sapiens) (UniProt P01730); assay: Inhibition of anti-CD4 mAb sim-2 binding to CD4 in human H9 cells at 0.1 to 10 uM incubated for 20 mins prior to mAb sim-2 addition measured after 1 hr by flow cytometric analysis; type: cell-based
How it was run: (§2)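 H9 cells or primary PHA-induced T-cell blasts pre-incubated 20 min at 4°C with a range of compound concentrations in PBS/1% BSA/0.01% sodium azide. mAb 12G5 (anti-CXCR4) or Sim.2 (anti-CD4) then added to 1 μg/ml for 1 h at 4°C. Detection with Alexa Fluor 488 goat anti-mouse IgG at 2 μg/ml for 1 h, then 2% paraformaldehyde fixation. Flow cytometry on 10,000 events; % inhibition from median fluorescence intensity against no-drug and no-Ab controls.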

[8] = Cytotoxicity against PHA-induced human T cells up to 4 uM after 72 hrs by MTS assay; type: cell-based; details: t-cell
How it was run: (§3)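 Cultures of TZM-bl, H9, or PHA blasts exposed to compound at concentrations up to 4 μM; MTS dye reduction measured at 72 h.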

[9] = tested on: Human immunodeficiency virus 1; assay: Antiviral activity against X4 tropic HIV1 BZ-167 infected in human TZM-bl cells assessed as neutralization of viral infectivity at 50 to 100 nM incubated 1 hr prior to viral infection measured after 72 hrs by luciferase reporter gene assay; type: functional, organism-based
[10] = target: T1, C-X-C chemokine receptor type 4; assay: Inhibition of anti-CXCR4 mAb-12G5 binding to CXCR4 in PHA-induced human T cells at 0.1 to 10 uM incubated for 20 mins prior to mAbs-12G5 addition measured after 1 hr by flow cytometric analysis; type: cell-based; details: T-cell; how it was run: as §2
[11] = tested on: H9; assay: Cytotoxicity against human H9 cells up to 4 uM after 72 hrs by MTS assay; type: cell-based; details: h9, 72 h; how it was run: as §3
[12] = target: T-cell surface glycoprotein CD4 (Homo sapiens) (UniProt P01730); assay: Inhibition of anti-CD4 mAb sim-2 binding to CD4 in PHA-induced human T cells at 0.1 to 10 uM incubated for 20 mins prior to mAb sim-2 addition measured after 1 hr by flow cytometric analysis; type: cell-based; how it was run: as §2
[13] = Cytotoxicity against human TZM-bl cells up to 4 uM after 72 hrs by MTS assay; type: cell-based; how it was run: as §3
[14] = tested on: Human immunodeficiency virus 1; assay: Antiviral activity against X4 tropic HIV1 isolate 92-UG-029 infected in human TZM-bl cells assessed as neutralization of viral infectivity at 50 to 100 nM incubated 1 hr prior to viral infection measured after 72 hrs by luciferase reporter gene assay; type: functional, organism-based
[15] = target: T1, C-X-C chemokine receptor type 4; assay: Inhibition of anti-CXCR4 mAb-12G5 binding to CXCR4 in human H9 cells at 0.1 to 10 uM incubated for 20 mins prior to mAbs-12G5 addition measured after 1 hr by flow cytometric analysis; type: cell-based; how it was run: as §2
[16] = target: T1, C-X-C chemokine receptor type 4; assay: Inhibition of anti-CXCR4 mAb-12G5 binding to CXCR4 in human H9 cells at 3 uM incubated for 20 mins prior to mAbs-12G5 addition measured after 1 hr by flow cytometric analysis; type: cell-based; how it was run: as §1
[17] = target: T1, C-X-C chemokine receptor type 4; assay: Inhibition of anti-CXCR4 mAb-44717 binding to CXCR4 in human H9 cells at 3 uM incubated for 20 mins prior to mAb-44717 addition measured after 1 hr by flow cytometric analysis; type: cell-based; how it was run: as §1
[18] = target: T1, C-X-C chemokine receptor type 4; assay: Inhibition of anti-CXCR4 mAb-44716 binding to CXCR4 in human H9 cells at 3 uM incubated for 20 mins prior to mAbs-44716 addition measured after 1 hr by flow cytometric analysis; type: cell-based; how it was run: as §1
[19] = tested on: Human immunodeficiency virus 1; assay: Antiviral activity against X4 tropic HIV1 isolate 92-HT-599 infected in human TZM-bl cells assessed as neutralization of viral infectivity at 50 to 100 nM incubated 1 hr prior to viral infection measured after 72 hrs by luciferase reporter gene assay; type: functional, organism-based

- IC50 [2]: 0.26 µM
Structure (SMILES): N=C(NCCCCNCCCNC(=N)Nc1ccccc1)Nc1ccccc1
- CC50 [3]: > 1000 µM

- IC50 [2]: 0.11 µM
- inhibition [4]: Active
Structure (SMILES): N=C(NCCCNCCCCNCCCNC(=N)Nc1ccc2ccccc2c1)Nc1ccc2ccccc2c1
- Activity [1]: inactive
- CC50 [3]: 17 µM

- IC50 [2]: 0.3 µM
Structure (SMILES): N=C(NCCCN(CCCCN(CCCNC(=N)Nc1ccc2ccccc2c1)C(=N)Nc1ccc2ccccc2c1)C(=N)Nc1ccc2ccccc2c1)Nc1ccc2ccccc2c1
- CC50 [3]: 20 µM

- inhibition [5]: Active
- IC50 [2]: 0.04 µM
- inhibition [7]: inactive
- inhibition [4]: Active
- inhibition [10]: Active
- inhibition [12]: inactive
- inhibition [15]: Active
- inhibition [16]: Active
- inhibition [17]: Active
- inhibition [18]: Active
Structure (SMILES): N=C(NCCCNCCCCN(CCCNC(=N)Nc1cccc2ccccc12)C(=N)Nc1cccc2ccccc12)Nc1cccc2ccccc12
- Activity [6]: Active
- Activity [8]: Non-toxic
- Activity [9]: Active
- Activity [11]: Non-toxic
- Activity [1]: inactive
- Activity [13]: Non-toxic
- Activity [14]: Active
- CC50 [3]: 18 µM
- Activity [19]: Active

- IC50 [2]: 0.18 µM
- inhibition [4]: Active
Structure (SMILES): N=C(NCCCNCCCCNCCCNC(=N)Nc1cccc2ccccc12)Nc1cccc2ccccc12
- CC50 [3]: 300 µM

- inhibition [4]: Active
Structure (SMILES): N=C(NCCCNCCCCN(CCCNC(=N)Nc1ccc2ccccc2c1)C(=N)Nc1ccc2ccccc2c1)Nc1ccc2ccccc2c1
- Activity [1]: inactive

- IC50 [2]: 0.062 µM
Structure (SMILES): NC(=NCCCCNCCCN=C(N)Nc1ccc2ccccc2c1)Nc1ccc2ccccc2c1
- CC50 [3]: 76 µM

- IC50 [2]: 0.22 µM
Structure (SMILES): N=C(NCCCCNCCCNC(=N)Nc1cccc2ccccc12)Nc1cccc2ccccc12
- CC50 [3]: 120 µM

- IC50 [2]: 0.19 µM
Structure (SMILES): N=C(NCCCCN(CCCNC(=N)Nc1ccc2ccccc2c1)C(=N)Nc1ccc2ccccc2c1)Nc1ccc2ccccc2c1

The next lines start with the compound.

Structure (SMILES): N=C(NCCCCNCCCNC(=N)Nc1ccc2ccccc2c1)Nc1ccc2ccccc2c1
- Activity [1]: inactive

Structure (SMILES): NC(=NCCCCN(CCCN=C(N)Nc1cccc2ccccc12)C(N)=Nc1cccc2ccccc12)Nc1cccc2ccccc12
- IC50 [2]: 0.11 µM

Structure (SMILES): NC(=NCCCNCCCCN(CCCN=C(N)Nc1ccc2ccccc2c1)C(N)=Nc1ccc2ccccc2c1)Nc1ccc2ccccc2c1
- IC50 [2]: 0.093 µM
- CC50 [3]: 15 µM

Structure (SMILES): N=C(Nc1ccccc1)N(CCCCN=C(N)Nc1ccccc1)CCCN=C(N)Nc1ccccc1
- IC50 [2]: 0.28 µM
- CC50 [3]: 510 µM

Structure (SMILES): N=C(Nc1ccccc1)N(CCCCN(CCCN=C(N)Nc1ccccc1)C(N)=Nc1ccccc1)CCCNC(N)=Nc1ccccc1
- IC50 [2]: 0.51 µM
- CC50 [3]: > 100 µM

Structure (SMILES): N=C(NCCCN(CCCCN(CCCNC(=N)Nc1cccc2ccccc12)C(=N)Nc1cccc2ccccc12)C(=N)Nc1cccc2ccccc12)Nc1cccc2ccccc12
- IC50 [2]: 0.38 µM
- CC50 [3]: 7.3 µM

Structure (SMILES): NCCCNCCCCNCCCN
- inhibition [5]: inactive
- inhibition [10]: inactive
- inhibition [15]: inactive
- inhibition [16]: inactive
- inhibition [17]: inactive
- inhibition [18]: inactive
